# The source made the active and inactive calls. The rule behind the calls is not given here.
# Key:
# [1] = target: T1, C-X-C chemokine receptor type 6 (Homo sapiens, UniProt O00574); test: Antagonist activity at Prolink-tagged human CXCR6 receptor assessed as inhibition of CXCL16-induced beta-arrestin recruitment by DiscoveRx cell based assay
# Target sequence in this assay (O00574 whole entry): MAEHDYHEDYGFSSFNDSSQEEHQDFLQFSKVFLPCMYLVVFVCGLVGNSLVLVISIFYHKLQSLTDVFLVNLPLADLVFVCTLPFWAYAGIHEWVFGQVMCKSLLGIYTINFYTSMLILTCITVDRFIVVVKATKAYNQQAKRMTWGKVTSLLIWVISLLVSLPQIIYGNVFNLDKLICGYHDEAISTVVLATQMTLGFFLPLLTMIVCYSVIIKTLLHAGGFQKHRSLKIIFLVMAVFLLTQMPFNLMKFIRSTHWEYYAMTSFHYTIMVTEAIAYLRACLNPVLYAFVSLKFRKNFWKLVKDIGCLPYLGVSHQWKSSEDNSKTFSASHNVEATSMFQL
# [2] = target: T1, C-X-C chemokine receptor type 6; test: Antagonist activity at Prolink-tagged human CXCR6 receptor assessed as inhibition of CXCL16-induced beta-arrestin recruitment by DiscoveRx cell based assay relative to control; design: concentration or dose not given beside the values
# Method in brief: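 CXCR6 β-arrestin cells in assay media without G418/hygromycin, 800 cells/well, grown overnight at 37 °C; compounds added acoustically (DMSO ≤0.3%), then 20 nM CXCL16 (final) for 90 min at 37 °C. PathHunter luminescence read. Normalized between CXCL16-alone and no-ligand wells; four-parameter fit with Hill slope fixed at 1; at least two runs on different days, averaged pIC50 ± SD.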
# Target sequence in this assay (O00574 whole entry, looked up): as the sequence (O00574 whole entry) above
# [3] = target: T1, C-X-C chemokine receptor type 6; test: Antagonist activity at Prolink-tagged human CXCR6 receptor assessed as inhibition of forskolin-induced cAMP accumulation by DiscoveRx cell based assay; type: functional
# Method in brief: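 Lance Ultra TR-FRET cAMP assay in CXCR6 β-arrestin cells, 500 cells/well in OptiMEM/2% FBS, grown overnight. Compound added, then forskolin (2.5 mM stock) in HBSS/HEPES/BSA/RO-20-1724 with or without 20 nM CXCL16, 30 min at room temperature. Eu-cAMP tracer and ULight anti-cAMP antibody added, read after 30 min. Curve fit with Hill slope 1; ≥2 independent runs.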
# Target sequence in this assay (O00574 whole entry): as above
# [4] = target: T1, C-X-C chemokine receptor type 6; test: Antagonist activity at Prolink-tagged human CXCR6 receptor assessed as inhibition of forskolin-induced cAMP accumulation by DiscoveRx cell based assay relative to control; type: functional; design: concentration or dose not given beside the values
# Method in brief: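 CXCR6 β-arrestin cells in OptiMEM with 2% FBS, 500 cells/well, grown overnight; compounds added, then forskolin with 20 nM CXCL16 (stock concentrations) in HBSS/HEPES/BSA with RO-20-1724, 30 min at room temperature. cAMP read by LANCE Ultra TR-FRET after a further 30 min. Hill slope fixed at 1; at least two runs on different days, averaged pIC50 ± SD.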
# Target sequence in this assay (O00574 whole entry, looked up): as the sequence (O00574 whole entry) above
SMILES,IC50 [1],inhibition ([2]; concentration not given here),IC50 [3],inhibition ([4]; concentration not given here),inhibition [2],inhibition [4]
COc1cc(C(=O)N[C@@H]2C[C@H]3CCC[C@@H](C2)N3CC(=O)Nc2ccc(Cl)c(Cl)c2)cc(OC)c1OC,0.35 µM,103%,1.8 µM,101%,–,–
COc1cc(C(=O)N[C@@H]2C[C@H]3CCC[C@@H](C2)N3CC(=O)Nc2cc(C)ccc2C)cc(OC)c1OC,0.61 µM,105%,16.5 µM,108%,–,–
COc1cccc(NC(=O)CN2[C@@H]3CCC[C@H]2C[C@H](NC(=O)c2cc(OC)c(OC)c(OC)c2)C3)c1,5.8 µM,96%,51 µM,93%,–,–
COc1cc(C(=O)N[C@@H]2C[C@H]3CCC[C@@H](C2)N3Cc2ccc3ccccc3n2)cc(OC)c1OC,6.7 µM,88%,40.3 µM,88%,–,–
COc1cccc(C(=O)N[C@@H]2C[C@H]3CCC[C@@H](C2)N3CC(=O)Nc2ccc(Cl)cc2)c1,> 40 µM,–,14.5 µM,87%,inactive,–
COc1cc(C(=O)N[C@@H]2C[C@H]3CCC[C@@H](C2)N3Cc2nc3c(Br)cccc3s2)cc(OC)c1OC,0.08 µM,102%,1 µM,91%,–,–
COc1cc(C(=O)N[C@@H]2C[C@H]3CCC[C@@H](C2)N3CC(=O)Nc2cccc(Cl)c2)cc(OC)c1OC,0.41 µM,105%,4.3 µM,97%,–,–
COc1ccc(NC(=O)CN2[C@@H]3CCC[C@H]2C[C@H](NC(=O)c2cc(OC)c(OC)c(OC)c2)C3)cc1,19 µM,76%,> 40 µM,–,–,inactive
COc1cc(OC)cc(C(=O)N[C@@H]2C[C@H]3CCC[C@@H](C2)N3CC(=O)Nc2ccc(Cl)cc2)c1,> 40 µM,–,> 40 µM,–,inactive,inactive
COc1cc(C(=O)N[C@@H]2C[C@H]3CCC[C@@H](C2)N3CC(=O)Nc2ccc(Cl)cc2)cc(OC)c1OC,1.5 µM,101%,14.2 µM,93%,–,–
COc1cc(C(=O)N[C@@H]2C[C@H]3CCC[C@@H](C2)N3CC(=O)Nc2ccccc2C(F)(F)F)cc(OC)c1OC,0.64 µM,101%,7.9 µM,105%,–,–
COc1cc(C(=O)N[C@@H]2C[C@H]3CCC[C@@H](C2)N3Cc2nc3ccccc3s2)cc(OC)c1OC,0.3 µM,101%,7.9 µM,85%,–,–
COc1cc(C(=O)N[C@H]2C[C@H]3CCC[C@@H](C2)N3CC(=O)Nc2ccccc2)cc(OC)c1OC,> 40 µM,–,40.9 µM,70%,inactive,–
COc1cc(C(=O)N[C@@H]2C[C@H]3CCC[C@@H](C2)N3CC(=O)Nc2ccc(F)cc2)cc(OC)c1OC,5.8 µM,100%,30.7 µM,90%,–,–
COc1cc(C(=O)N[C@@H]2C[C@H]3CCC[C@@H](C2)N3Cc2cc3ccccc3s2)cc(OC)c1OC,0.9 µM,93%,25 µM,49%,–,–
COc1cc(C(=O)N[C@@H]2C[C@H]3CCC[C@@H](C2)N3CC(=O)Nc2cc(Cl)cc(Cl)c2)cc(OC)c1OC,0.31 µM,104%,1.3 µM,96%,–,–
O=C(CN1[C@@H]2CCC[C@H]1C[C@H](NC(=O)c1ccc3c(c1)OCO3)C2)Nc1ccc(Cl)cc1,> 40 µM,–,5.3 µM,84%,inactive,–

SMILES,IC50 [1],inhibition ([2]; concentration not given here),IC50 [3],inhibition ([4]; concentration not given here),inhibition [2],inhibition [4]
COc1cc(C(=O)N[C@@H]2C[C@H]3CCC[C@@H](C2)N3Cc2nc3c(C)cccc3s2)cc(OC)c1OC,0.25 µM,100%,4.8 µM,86%,–,–
COc1cc(C(=O)N[C@@H]2C[C@H]3CCC[C@@H](C2)N3CC(=O)Nc2cccc(F)c2)cc(OC)c1OC,0.84 µM,104%,8.5 µM,103%,–,–
COc1cc(C(=O)N[C@@H]2C[C@H]3CCC[C@@H](C2)N3Cc2ccc(Cl)cc2)cc(OC)c1OC,23.7 µM,90%,38.6 µM,58%,–,–
COc1ccccc1NC(=O)CN1[C@@H]2CCC[C@H]1C[C@H](NC(=O)c1cc(OC)c(OC)c(OC)c1)C2,2.1 µM,102%,14.7 µM,100%,–,–
COc1cc(C(=O)N[C@@H]2C[C@H]3CCC[C@@H](C2)N3CC(=O)Nc2cccc(Cl)c2Cl)cc(OC)c1OC,0.12 to 0.16 µM,96 to 102%,0.41 to 25.6 µM,39 to 78%,–,–
COc1cc(C(=O)N[C@@H]2C[C@H]3CCC[C@@H](C2)N3CC(=O)Nc2ccccc2Br)cc(OC)c1OC,0.16 µM,105%,0.9 µM,104%,–,–
COc1cc(C(=O)N[C@@H]2C[C@H]3CCC[C@@H](C2)N3Cc2nc3cc(Cl)ccc3s2)cc(OC)c1OC,0.17 µM,100%,3.2 µM,90%,–,–
COc1cc(C(=O)N[C@@H]2C[C@H]3CCC[C@@H](C2)N3Cc2c[nH]c3ccccc23)cc(OC)c1OC,> 50 µM,–,> 50 µM,–,inactive,inactive
COc1cc(C(=O)N[C@@H]2C[C@H]3CCC[C@@H](C2)N3Cc2cn3ccccc3n2)cc(OC)c1OC,> 50 µM,–,> 50 µM,–,inactive,inactive
COc1cc(C(=O)N[C@@H]2C[C@H]3CCC[C@@H](C2)N3CC(=O)Nc2cc(Cl)ccc2Cl)cc(OC)c1OC,0.13 µM,99%,0.7 µM,101%,–,–
COc1cc(C(=O)N[C@@H]2C[C@H]3CCC[C@@H](C2)N3CC(=O)Nc2ccc(Cl)cc2Cl)cc(OC)c1OC,0.16 µM,105%,0.9 µM,105%,–,–
COc1cc(C(=O)N[C@@H]2C[C@H]3CCC[C@@H](C2)N3Cc2nc3ccccc3[nH]2)cc(OC)c1OC,10.5 µM,84%,> 40 µM,–,–,inactive
COc1cc(C(=O)N[C@@H]2C[C@H]3CCC[C@@H](C2)N3CC(=O)Nc2ccccc2C)cc(OC)c1OC,0.79 µM,104%,9.3 µM,101%,–,–
COc1cc(C(=O)NC2CCN(CC(=O)Nc3ccccc3)CC2)cc(OC)c1OC,> 40 µM,–,> 40 µM,–,inactive,inactive
COc1cc(C(=O)N[C@@H]2C[C@H]3CCC[C@@H](C2)N3Cc2ccccc2Cl)cc(OC)c1OC,6.8 µM,99%,11.5 µM,101%,–,–
COc1cc(C(=O)N[C@@H]2C[C@H]3CC[C@@H](C2)N3CC(=O)Nc2ccccc2)cc(OC)c1OC,–,63%,> 40 µM,–,–,inactive
